Drawing on PubChem BioAssay, this text covers viability, differential viability (reversal) and inhibition for 19 compounds.

Test [1] can be described thus: HUVEC growth inhibition – cell-based, human, primary screen (AID 575;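 active = viability at or below 30% in both replicate assays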;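 also: 100% = median of untreated cell wells with 0.1% DMSO on each plate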). The settings on record: HUVEC proliferation, CellTiter-Glo luminescence, 72 h; at 10 µM; stronger effect = lower value. An outline of the steps:
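Assay system: primary human umbilical vein endothelial cells / Buffer or medium: endothelial basal medium with 2% FBS plus growth supplements / Compound dosing: one dose, 10 µM final, 0.1% DMSO / Timing: 72 h treatment at 37 °C / Signal: CTG luminescence / Benchmarks: 32 DMSO-only cell-control wells (high), 32 MePR drug-control wells (low) per plate / Plate: collagen-coated 384-well format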
(In general: In ATP-based viability assays light output follows the ATP content of the culture.)

The nature of test [2]: H69AR cell proliferation blockers – human, duplicate replicates, primary screen (AID 580;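 active = viability at or under a set limit in both replicates, limit being median viability minus 3 SD, cut at about 48% in these data, passing the limit was not always enough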;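 also: 100% = mean luminescence of untreated wells and 0% = no signal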). The settings on record: H69AR lung tumor cells viability, ATP luminescence, 72 h; at 10 µM; stronger effect = lower value.
The nature of test [3]: MRP1 drug-resistance reversers in H69AR cells – cell-based, doxorubicin co-treatment, pilot screen (AID 601;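 active = viability loss from added drug above about 55%, and viability with drug at most 40%, in both replicates, limit read from the data, passing the limit was not always enough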). The settings on record: CellTiter-Glo, 72 h, at 10 µM; for differential viability (reversal): stronger effect = higher value.
Test [4] is described as follows: yeast transport mutant growth inhibition pilot in 384-well plates, post-Golgi transport modulator project (AID 636; in the data active = inhibition above about 31%). The conditions noted are these: absorbance 615 nm, about 18 h, stronger effect = higher value.
The nature of test [5]: growth suppression of yeast trafficking mutant, preliminary HTS, modulators of trafficking downstream of Golgi apparatus project, 1536-format plate, OD 615 nm (AID 637). The settings on record: yeast transport mutant growth, absorbance 615 nm, 18 h; stronger effect = higher value.
[6] abbreviates: H69AR cells + 2 uM doxorubicin, measured here: viability with 2 uM doxorubicin, stronger effect = lower value.
Setting [7] is: H69AR cells, compound alone cytotoxicity.

Structures are written as SMILES. Calls of active or inactive are those of the source. Rule as the data show it, unless noted: active = inhibition above about 30%; inactive = the rest.

By viability is commonly meant a read-out of living cells in per cent, often relative to untreated cells. Broadly, the inhibition is the relative decrease from the control value, in per cent. In the case of `O=C(NCCN1CCCCCC1)c1ccc(N2CCCC2=O)cc1`, the viability is 91% (inactive) in test [1], 95.9% (inactive) in test [2], 92.5% in test [3] (setting [6]) and 95.9% in test [3] (setting [7]). The differential viability (reversal) in test [3] (H69AR cells + 2 uM doxorubicin) was 3.38% (inactive). In addition, the inhibition in test [4] is -7.2% (inactive); in test [5], 12.5% (inactive).

Regarding `O=S(=O)(c1ccccc1)N1CCSC1c1ccco1` (stereo not given), the viability is 83.6% (inactive) in test [1], 72.2% (inactive) in test [2], 87.9% in test [3] (setting [6]) and 72.2% in test [3] (setting [7]). For the same compound, the differential viability (reversal) in test [3] (H69AR cells + 2 uM doxorubicin) was -15.6% (inactive). For the same compound, the values for the inhibition in test [4] and in test [5] were -0.13% (inactive) and 5.56% (inactive), respectively.

With `Cc1cc(C)cc(Nc2ncc3c(n2)CC(c2ccco2)CC3=O)c1` (stereo not given), the viability in test [1] is 86.1% (inactive); in test [2], 88.3% (inactive); in test [3] (setting [6]), 87.3%; in test [3] (setting [7]), 88.3%. In addition, the differential viability (reversal) in test [3] (H69AR cells + 2 uM doxorubicin) is 1% (inactive). In addition, the values for the inhibition in test [4] and in test [5] were -6.67% (inactive) and 3.17% (inactive), respectively.

Take `COCCNC(=O)c1ccc(Cl)c(Cl)c1`: the viability in test [1] was 108% (inactive); in test [2], 102% (inactive); in test [3] (setting [6]), 85%; in test [3] (setting [7]), 102%. Moreover, the differential viability (reversal) in test [3] (H69AR cells + 2 uM doxorubicin) is 17% (inactive). Besides, the inhibition was -3.16% (inactive) in test [4] and -0.16% (inactive) in test [5].

With `CCNc1ccc2c(Cl)cc(=O)oc2c1`, the viability was 68.2% (inactive) in test [1], 79.8% (inactive) in test [2], 74.5% in test [3] (setting [6]) and 79.8% in test [3] (setting [7]). Besides, in test [3] (H69AR cells + 2 uM doxorubicin), the differential viability (reversal) was 5.29% (inactive). The values for the inhibition in test [4] and in test [5] were -5.73% (inactive) and -1.59% (inactive), respectively.

Take `Cc1ccc(S(=O)(=O)N(C)CC(=O)NC2CCCC2)cc1`: the viability in test [1] is 118% (inactive); in test [2], 102% (inactive); in test [3] (setting [6]), 84.9%; in test [3] (setting [7]), 102%. For the same compound, in test [3] (H69AR cells + 2 uM doxorubicin), the differential viability (reversal) was 17.5% (inactive). For the same compound, the inhibition was -2.63% (inactive) in test [4] and 0.95% (inactive) in test [5].

`CCOCCCNC(=O)c1ccc2c(c1)ncn2C1CCCC1`: the viability in test [1] was 91% (inactive); in test [2], 95.8% (inactive); in test [3] (setting [6]), 88.5%; in test [3] (setting [7]) it was 95.8%. In addition, the differential viability (reversal) in test [3] (H69AR cells + 2 uM doxorubicin) is 7.26% (inactive). The inhibition in test [4] is 2.24% (inactive); in test [5], -3.81% (inactive).

`O=C(NCCc1ccccc1)c1cc(-c2ccco2)on1`: the viability in test [1] is 81.3% (inactive); in test [2], 88.6% (inactive). Also, the inhibition in test [4] is -4.08% (inactive); in test [5] it was 7.94% (inactive).

As to `CCOC(=O)Cc1nnc(NC(=O)c2ncn[nH]2)s1`, the viability was 95.4% (inactive) in test [1], 98.8% (inactive) in test [2], 101% in test [3] (setting [6]) and 98.8% in test [3] (setting [7]). Further, the differential viability (reversal) in test [3] (H69AR cells + 2 uM doxorubicin) was -2.02% (inactive). Further, the inhibition in test [4] is -2.93% (inactive); in test [5] it was -1.27% (inactive).

Turning to `Cc1ccc(NC(=O)c2ccco2)cc1NC(=O)CSc1nnc(-c2cccs2)n1C`, the viability in test [1] was 112% (inactive); in test [2], 99.8% (inactive); in test [3] (setting [6]), 76.4%; in test [3] (setting [7]) it was 99.8%. Besides, the differential viability (reversal) in test [3] (H69AR cells + 2 uM doxorubicin) was 23.4% (inactive). Besides, the inhibition in test [4] was -6.13% (inactive); in test [5], 2.38% (inactive).

As for `COc1ccc(C2C(C(C)=O)=C(C)N=c3s/c(=C\c4ccc5c(c4)OCO5)c(=O)n32)c(OC)c1` (stereo not given), the viability in test [1] was 77.2% (inactive); in test [2], 99.7% (inactive); in test [3] (setting [6]), 103%; in test [3] (setting [7]), 99.7%. Further, the differential viability (reversal) in test [3] (H69AR cells + 2 uM doxorubicin) is -2.84% (inactive). Moreover, the inhibition in test [4] was -2.08% (inactive); in test [5], -4.76% (inactive).

As for `Cc1ccc(OCc2nnc(SCC(=O)Nc3ccc4c(c3)OCO4)n2C)cc1`, the viability in test [1] was 91.2% (inactive); in test [2], 76.9% (inactive); in test [3] (setting [6]) it was 99.3%; in test [3] (setting [7]), 76.9%. The differential viability (reversal) in test [3] (H69AR cells + 2 uM doxorubicin) is -22.4% (inactive). Moreover, the inhibition in test [4] was -7.07% (inactive); in test [5], 6.98% (inactive).

Regarding `O=C(c1nc2n(n1)C(c1ccc(Cl)cc1)C=C(c1ccccc1)N2)N1CCOCC1` (stereo not given), the viability in test [1] is 96.9% (inactive); in test [2], 91.9% (inactive); in test [3] (setting [6]), 98.8%; in test [3] (setting [7]), 91.9%. For the same compound, in test [3] (H69AR cells + 2 uM doxorubicin), the differential viability (reversal) was -6.89% (inactive). Further, the inhibition is -1.18% (inactive) in test [4] and -1.9% (inactive) in test [5].

For `COc1ccc(CCNC(=O)c2nc3ncccn3n2)cc1OC`, the viability is 113% (inactive) in test [1], 102% (inactive) in test [2], 94.5% in test [3] (setting [6]) and 102% in test [3] (setting [7]). The differential viability (reversal) in test [3] (H69AR cells + 2 uM doxorubicin) is 7.66% (inactive). Moreover, the inhibition in test [4] is -4.08% (inactive); in test [5], 7.78% (inactive).

Take `FC(F)(F)c1cc(-c2ccco2)nc(-n2nnc3ccccc32)n1`: the viability in test [1] was 59.5% (inactive); in test [2] it was 79.8% (inactive); in test [3] (setting [6]), 78.3%; in test [3] (setting [7]), 79.8%. Besides, the differential viability (reversal) in test [3] (H69AR cells + 2 uM doxorubicin) is 1.45% (inactive). The inhibition was -0.91% (inactive) in test [4] and 0.32% (inactive) in test [5].

As for `Cc1ccc2nc(CSc3nnc(-c4ccco4)n3-c3ccccc3)cc(=O)n2c1`, the viability was 109% (inactive) in test [1], 87.2% (inactive) in test [2], 98% in test [3] (setting [6]) and 87.2% in test [3] (setting [7]). Moreover, the differential viability (reversal) in test [3] (H69AR cells + 2 uM doxorubicin) is -10.8% (inactive). Further, the figures for the inhibition in test [4] and in test [5] were 4.81% (inactive) and 16.4% (inactive), respectively.

With `CCCCNC(=O)OC(C)CNC(=O)Oc1cccc(C)c1` (stereo not given), the viability was 75.7% (inactive) in test [1], 93.8% (inactive) in test [2], 92.2% in test [3] (setting [6]) and 93.8% in test [3] (setting [7]). Besides, the differential viability (reversal) in test [3] (H69AR cells + 2 uM doxorubicin) was 1.64% (inactive). Moreover, the inhibition in test [4] is -4.08% (inactive); in test [5], 3.49% (inactive).

Consider `C=C(C)CSc1nnc2[nH]c(=O)cc(N)n12`, for which the viability in test [1] is 65.8% (inactive); in test [2], 87.9% (inactive); in test [3] (setting [6]) it was 74.5%; in test [3] (setting [7]), 87.9%. In test [3] (H69AR cells + 2 uM doxorubicin), the differential viability (reversal) was 13.4% (inactive). The inhibition was -2.63% (inactive) in test [4] and 7.62% (inactive) in test [5].

Take `Cc1csc(NC(=O)c2cccc(S(=O)(=O)N3CCCCC3)c2)n1`: the viability in test [1] was 70.6% (inactive); in test [2] it was 87.5% (inactive); in test [3] (setting [6]), 91.5%; in test [3] (setting [7]), 87.5%. Besides, the differential viability (reversal) in test [3] (H69AR cells + 2 uM doxorubicin) is -3.96% (inactive). Also, the inhibition in test [4] was -3.51% (inactive); in test [5], -9.05% (inactive).
